# According to PubChem BioAssay:
# Values without a mark were called inactive. The source made the active and inactive calls.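 The calls were made as follows, unless noted: active = fluorescence slope after compound addition differing from the mean of all screened samples at 99.7% confidence, in either direction; inactive = the rest.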
# Molecular target: Alpha-2C adrenergic receptor (Homo sapiens) (UniProt P18825)
# Test: compounds altering alpha2C-coupled GIRK flux – cell-based, HEK293 alpha2C/GIRK1/2, thallium flux, primary screen (AID 624);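 also: slope of fluorescence ratio to pre-addition baseline per second over 15 to 24 s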
# Conditions: thallium flux BTC fluorescence, at 10 µM, actives lie on both sides
# Sequence of Alpha-2C adrenergic receptor (Homo sapiens) (P18825 whole entry, looked up): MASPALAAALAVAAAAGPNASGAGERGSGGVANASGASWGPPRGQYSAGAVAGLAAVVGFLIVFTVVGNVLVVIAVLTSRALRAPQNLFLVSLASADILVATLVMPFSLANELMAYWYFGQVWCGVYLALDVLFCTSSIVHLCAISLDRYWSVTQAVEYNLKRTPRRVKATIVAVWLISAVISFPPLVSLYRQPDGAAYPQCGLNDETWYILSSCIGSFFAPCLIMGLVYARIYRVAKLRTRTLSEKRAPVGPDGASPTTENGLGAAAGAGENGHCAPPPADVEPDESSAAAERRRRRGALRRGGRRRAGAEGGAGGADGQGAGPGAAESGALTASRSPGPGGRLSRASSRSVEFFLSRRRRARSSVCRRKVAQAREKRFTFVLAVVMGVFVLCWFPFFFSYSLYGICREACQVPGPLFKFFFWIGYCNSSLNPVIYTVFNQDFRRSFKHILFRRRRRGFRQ
row,SMILES,slope
1,COc1ccc(OC)c(NC(=O)CSc2nnc(-c3ccco3)n2-c2ccccc2)c1,0.00516
2,C#CCSc1nc(-c2cccs2)ccc1C#N,0.00646
3,O=C1c2oc3ccccc3c(=O)c2C(c2cccnc2)N1Cc1ccco1 (stereo not given),0.00687
4,Cc1ccc(C(=O)Nc2c(C(=O)N3CCOCC3)cnn2-c2ccccc2)cc1,0.00471
5,C#CCOC(=O)C1C2C=CC(C2)C1C(=O)O (stereo not given),0.00609
6,O=C(NC1CCCCCCC1)C1CCN(c2nc3ccccc3o2)CC1,0.0059
7,COC(=O)c1[nH]c2ccc(C)cc2c1NC(=O)CN1CCC(C)CC1,0.00492
8,Cc1cc(C)nc(SCc2nnc(SCC(=O)Nc3ncc(C)s3)n2Cc2ccco2)n1,0.00544
9,O=C(c1ccc(S(=O)(=O)N2CCC(c3nc4ccccc4s3)CC2)cc1)N1CCOCC1,0.00693
10,CCCCCc1nnc(NC(=O)Cc2cccs2)s1,0.00431
11,COc1ccc(N=C2C(=O)Nc3ccccc32)cc1,0.00431
12,O=C(O)CCc1ccc(-c2ccc(F)cc2)n1CCC(=O)O,0.00497
13,COC(=O)c1ccccc1NC(=O)c1cnc2sccn2c1=O,0.00479
14,COc1ccc(Cl)c(NC(=O)NCCN2CCN(c3ccccc3)CC2)c1,0.00501
15,COc1cccc(NC(=O)N(CCCN2CCOCC2)C(C)c2cc3cccc(OC)c3o2)c1 (stereo not given),0.00436
16,CC(C)(C)NC(=O)CN(Cc1cccs1)C(=O)c1csnn1,0.00455
17,O=C(CSc1nnc(-c2ccccn2)n1Cc1ccccc1)N1CCCC1,0.00635
18,Cc1[nH]nc(-c2ccc(O)c(C)c2O)c1-c1cnn(-c2ccccc2)c1,0.00436
19,O=C(CN1CCSCC1)N1CCc2[nH]c3ccc(Br)cc3c2C1,0.00508
20,COc1ccccc1C1N(c2ccc(F)cc2)C(=O)C2CCCN21 (stereo not given),0.00544

row,SMILES,slope
1,Cc1cc(N2C(=O)CC(N3CCN(c4ccc(C(=O)c5cccs5)cc4)CC3)C2=O)no1 (stereo not given),0.00594
2,CC(C)(C)NC(=O)C(Cc1ccccc1)NS(=O)(=O)c1cccc2nsnc12 (stereo not given),0.00438
3,COc1ccc(N2C(=O)c3cccc4cccc(c34)C2=O)nn1,0.00401
4,O=C(CSc1ccccc1C(=O)NCCCN1CCCC1=O)NCc1ccco1,0.00452
5,Cc1ccc(OCC(O)Cn2c(NCCc3ccccc3)nc3c2c(=O)[nH]c(=O)n3C)cc1 (stereo not given),0.00534
6,CC1CCCC(C)N1CCNC(=O)C1CCN(S(=O)(=O)N2CCCCC2)CC1 (stereo not given),0.00471
7,Cc1nc2ncnn2c(N2CCC(C(=O)NCC3CCCO3)CC2)c1Cc1ccccc1 (stereo not given),0.00509
8,COc1ccc(NC(=O)Nc2ccc(N3CCCC3=O)cc2)cc1OC,0.0047
9,CC(NC(=O)NC12CC3CC(CC(C3)C1)C2)C1CCCO1 (stereo not given),0.00592
10,COc1ccc(N2CCN(C(=O)CSc3ccccc3)CC2)cc1,0.00515
11,COC(=O)c1cccc(NC(=O)CN2CCN(Cc3ccccc3)CC2)c1,0.0056
12,O=C(Nc1ccc(-c2nc3ncccc3o2)cc1)c1ccc(Br)o1,0.00525
13,COc1ccc(S(=O)(=O)Nc2ccc(Cl)cn2)c(C)c1C,0.00866
14,COc1cccc(NC(=O)N2CCCC2C(=O)Nc2ccc3c(c2)OCO3)c1 (stereo not given),0.00477
15,O=C(CSc1nc2ccccc2c(=O)n1Cc1ccco1)NCc1ccccc1,0.0067
16,O=C(NC1CCCC1)C(NS(=O)(=O)c1cccc2nsnc12)c1ccccc1 (stereo not given),0.0045
17,CCOC(=O)c1sc(NC(=O)CSc2ncn(-c3ccccc3)n2)nc1C,0.00535
18,COC(=O)Nc1ccc(S(=O)(=O)N2CCCCCC2)cc1,0.0065
19,Cc1cc(C)n2nc(SCC(=O)N(C)Cc3ccccc3)nc2n1,0.00539
20,O=C(CSc1nnc(Cc2ccccc2)n1-c1cccc(Cl)c1)N1CCOCC1,0.00585

# Test system: not listed separately
# Test: inhibitors of larval lipid processing in zebrafish, primary screen, whole organism, PED6 fluorescence, gall bladder and intestine (AID 686;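 active = a full or partial loss of lipid-probe fluorescence in the fish gall bladder, intestine or both, judged by eye; inactive = no fluorescence loss, or compound toxic to the fish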;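 also: larvae 5 to 7 days old with five fish per well; signal comes from phospholipase A2 cleavage of quenched PED6 carried via bile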)
# Conditions: Zebrafish larvae PED6 lipid processing, fluorescence scoring; screened at 20 µM (by protocol)
# Summary of the method: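 Incubation: overnight exposure of larvae to compound plus PED6 / Test system: live zebrafish larvae aged 5-7 days, whole organism / Amount: 5 larvae per well / Read-out basis: visual per-well fluorescence inhibition score / Signal: visual fluorescence microscopy scoring of gall bladder, gut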
row,SMILES,outcome
1,COc1ccc(OC)c(NC(=O)CSc2nnc(-c3ccco3)n2-c2ccccc2)c1,inactive
2,C#CCSc1nc(-c2cccs2)ccc1C#N,inactive
3,O=C1c2oc3ccccc3c(=O)c2C(c2cccnc2)N1Cc1ccco1 (stereo not given),inactive
4,Cc1ccc(C(=O)Nc2c(C(=O)N3CCOCC3)cnn2-c2ccccc2)cc1,inactive
5,C#CCOC(=O)C1C2C=CC(C2)C1C(=O)O (stereo not given),inactive
6,O=C(NC1CCCCCCC1)C1CCN(c2nc3ccccc3o2)CC1,inactive
7,COC(=O)c1[nH]c2ccc(C)cc2c1NC(=O)CN1CCC(C)CC1,inactive
8,Cc1cc(C)nc(SCc2nnc(SCC(=O)Nc3ncc(C)s3)n2Cc2ccco2)n1,inactive
9,O=C(c1ccc(S(=O)(=O)N2CCC(c3nc4ccccc4s3)CC2)cc1)N1CCOCC1,inactive
10,CCCCCc1nnc(NC(=O)Cc2cccs2)s1,inactive
11,COc1ccc(N=C2C(=O)Nc3ccccc32)cc1,inactive
12,O=C(O)CCc1ccc(-c2ccc(F)cc2)n1CCC(=O)O,inactive; toxic
13,COC(=O)c1ccccc1NC(=O)c1cnc2sccn2c1=O,inactive
14,COc1ccc(Cl)c(NC(=O)NCCN2CCN(c3ccccc3)CC2)c1,inactive
15,COc1cccc(NC(=O)N(CCCN2CCOCC2)C(C)c2cc3cccc(OC)c3o2)c1 (stereo not given),inactive
16,CC(C)(C)NC(=O)CN(Cc1cccs1)C(=O)c1csnn1,inactive
17,O=C(CSc1nnc(-c2ccccn2)n1Cc1ccccc1)N1CCCC1,inactive
18,Cc1[nH]nc(-c2ccc(O)c(C)c2O)c1-c1cnn(-c2ccccc2)c1,inactive
19,O=C(CN1CCSCC1)N1CCc2[nH]c3ccc(Br)cc3c2C1,inactive
20,COc1ccccc1C1N(c2ccc(F)cc2)C(=O)C2CCCN21 (stereo not given),inactive

row,SMILES,outcome
1,Cc1cc(N2C(=O)CC(N3CCN(c4ccc(C(=O)c5cccs5)cc4)CC3)C2=O)no1 (stereo not given),inactive
2,CC(C)(C)NC(=O)C(Cc1ccccc1)NS(=O)(=O)c1cccc2nsnc12 (stereo not given),inactive
3,COc1ccc(N2C(=O)c3cccc4cccc(c34)C2=O)nn1,inactive
4,O=C(CSc1ccccc1C(=O)NCCCN1CCCC1=O)NCc1ccco1,inactive
5,Cc1ccc(OCC(O)Cn2c(NCCc3ccccc3)nc3c2c(=O)[nH]c(=O)n3C)cc1 (stereo not given),inactive
6,CC1CCCC(C)N1CCNC(=O)C1CCN(S(=O)(=O)N2CCCCC2)CC1 (stereo not given),inactive
7,Cc1nc2ncnn2c(N2CCC(C(=O)NCC3CCCO3)CC2)c1Cc1ccccc1 (stereo not given),inactive
8,COc1ccc(NC(=O)Nc2ccc(N3CCCC3=O)cc2)cc1OC,inactive
9,CC(NC(=O)NC12CC3CC(CC(C3)C1)C2)C1CCCO1 (stereo not given),inactive
10,COc1ccc(N2CCN(C(=O)CSc3ccccc3)CC2)cc1,inactive
11,COC(=O)c1cccc(NC(=O)CN2CCN(Cc3ccccc3)CC2)c1,inactive
12,O=C(Nc1ccc(-c2nc3ncccc3o2)cc1)c1ccc(Br)o1,inactive
13,COc1ccc(S(=O)(=O)Nc2ccc(Cl)cn2)c(C)c1C,inactive
14,COc1cccc(NC(=O)N2CCCC2C(=O)Nc2ccc3c(c2)OCO3)c1 (stereo not given),inactive
15,O=C(CSc1nc2ccccc2c(=O)n1Cc1ccco1)NCc1ccccc1,inactive
16,O=C(NC1CCCC1)C(NS(=O)(=O)c1cccc2nsnc12)c1ccccc1 (stereo not given),inactive
17,CCOC(=O)c1sc(NC(=O)CSc2ncn(-c3ccccc3)n2)nc1C,inactive
18,COC(=O)Nc1ccc(S(=O)(=O)N2CCCCCC2)cc1,inactive
19,Cc1cc(C)n2nc(SCC(=O)N(C)Cc3ccccc3)nc2n1,inactive
20,O=C(CSc1nnc(Cc2ccccc2)n1-c1cccc(Cl)c1)N1CCOCC1,inactive
